In the library only some 3.1% were active in any assay of this set; here they are far more common.
PGC1a acetyl inh – inhibitors of PGC1a acetylation signal, primary screen, cell-based, U2OS, AlphaScreen, inhibitor mode | AlphaScreen anti-acetyl-lysine; with virally co-expressed GCN5 acetyltransferase | inhibition, % at 15.6 µM | actives 0.17% (n = 350,000) | AID 651687, 2012;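 active = every replicate shows inhibition of at least 40%; inconclusive = mean inhibition at least 40% but some replicate below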
FN deposit inh – inhibitors of fibronectin matrix deposition, primary screen, AH1F cells, Alexa488-fibronectin fluorescence, plate reader; AH1F fibroblasts, overnight; inhibition, % at 12.6 µM; actives 0.086% (n = 350,000);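 active = mean inhibition across replicates of 30% or more, regardless of how many single replicates reach that level; inconclusive = mean under 30% yet at least half of replicates reach 30%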
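Assay system: AH1F fibroblasts / Quantity: 10000 cells per well / Medium: DMEM plus 2% serum, read in PBS / Reagent: labelled fibronectin 24 nM / Dosing: single dose, pinned / Times: 1 h cell attachment, overnight exposure to compound and label / Signal: fluorescence, ex 485 nm, em 525 nm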
PAX8 inh HTS – inhibitors of PAX8-driven TPO luciferase reporter, primary screen, RMG-I cells, single concentration; SteadyGlo, 24 h; inhibition, % at 12.6 µM; actives 1.2% (n = 360,000); AID 652154, 2013;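 active = mean replicate inhibition at least 60% with every replicate also reaching 60%; inconclusive = only one of the two criteria is met; inactive = mean below 60% and not all replicates reaching 60%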;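 also: luciferase light reporting Pax8 driven TPO promoter activity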
HIV Env fusion – inhibitors of HIV-1 Env-driven cell-cell fusion, primary screen, HeLa-JRFL effector, CEM21 target cells, luciferase; actives 1.1% (n = 360,000); inhibition, % at 12.3 µM;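 active = mean replicate inhibition score of at least 50 and every replicate individually at or above 50; inconclusive = only one of the two criteria met; inactive = mean below 50 and not all replicates reaching 50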
FGF22 binding – binders of human FGF22 protein, primary screen, FGF22 synaptogenesis inhibitor project, biophysical, thermal shift, single point | Fibroblast growth factor 22 (Homo sapiens), Q9HCT0 | recombinant FGF22 thermal shift, SYPRO orange fluorescence; percent of sucrose octasulfate shift, DMSO zero | activity (Tm shift, normalised), % at 9.99 µM | actives 1.5% (n = 340,000);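 active = mean Tm shift, scaled 0 neutral to 100 positive control, at about 1.3% or above, every replicate too, limit read from the data; inconclusive = no clear call, values can overlap the other calls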
Target sequence (Q9HCT0 whole entry, looked up): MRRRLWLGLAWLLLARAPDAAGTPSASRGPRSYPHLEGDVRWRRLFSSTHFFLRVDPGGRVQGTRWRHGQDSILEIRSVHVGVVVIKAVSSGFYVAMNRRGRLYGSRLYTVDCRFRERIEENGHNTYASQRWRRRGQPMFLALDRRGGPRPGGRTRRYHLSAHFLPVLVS
EWS-Fli block – EWS/Fli-driven NR0B1 reporter inhibitors, primary screen, A673 cells, NR0B1 luciferase, luminescence, MLPCN library | actives 0.67% (n = 350,000) | AID 651661, 2012 | viability-normalised | inhibition, % at 12.6 µM;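 active = mean inhibition of at least 50% after viability correction, with every replicate also passing that limit; inconclusive = mean reaches 50% but only one of two replicates passes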;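 also: firefly luciferase signal divided by Alamar Blue viability fluorescence both relative to DMSO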
A number is an active result; – = inactive; ? = inconclusive; · = no result shown; [ ] = another dose, or the depositor's remark.

SMILES	PGC1a acetyl inh	FN deposit inh	PAX8 inh HTS	HIV Env fusion	FGF22 binding	EWS-Fli block
Cn1nnnc1Sc1ncnc2scc(-c3cccc4ccccc34)c12	–	–	–	–	–	–
CC[C@]12c3[nH]c4ccc(OC)cc4c3CCN1C(=O)C(CC(=O)NCC13CC4CC(CC(C4)C1)C3)C[C@@H]2C(=O)N1CCN(C(=O)C2CC2)CC1 (stereo partly specified)	–	–	–	70	–	–
CCCNC(=O)Nc1ccc2c(c1)C(=O)N(C)C[C@@H](OC)[C@@H](C)CN(Cc1cncnc1)[C@H](C)CO2	–	–	·	·	–	–
N#C[C@H]1[C@@H](c2ccc(C#Cc3ccc(F)cc3)cc2)[C@H](CO)N1C(=O)C1CCCC1	–	–	86.9	–	–	–
CNC[C@H]1Oc2ccc(NC(=O)Cc3cn(C)c4ccccc34)cc2C(=O)N([C@H](C)CO)C[C@@H]1C	–	–	–	–	–	–
CCCC(=O)NC1=C(Cl)C(=O)c2ccccc2C1=O	·	–	103	–	–	–
C[C@@H]1CN([C@H](C)CO)S(=O)(=O)c2ccc(C3=CCCC3)cc2O[C@@H]1CN(C)S(C)(=O)=O	–	·	·	–	·	–
O=C(CN1C(=O)C2CC=CCC2C1=O)Nc1nccs1 (stereo unspecified)	50	·	·	·	·	·
Cc1nn(-c2ccccn2)c2c1C(=O)CC(C)(C)C2N=[N+]=[N-] (stereo unspecified)	·	–	–	–	43	–
CCCC#Cc1ccc2c(c1)O[C@@H](CN(C)C(=O)c1cnccn1)[C@@H](C)CN([C@@H](C)CO)S2(=O)=O	–	–	·	–	–	54
CCOC(=O)c1ccc(NC(=S)NCC(O)c2ccccc2)cc1 (stereo unspecified)	·	–	–	–	·	·
O=[N+]([O-])c1ccc(N2CCC(=NOCc3ccc(Cl)cc3)CC2)cc1	·	–	·	74.6	·	·
O=C/C=C/c1ccc(-c2ccccc2)cc1	–	·	–	–	–	–
COc1cc(OC)c(C(=O)OCN2C(=O)c3ccccc3C2=O)cc1OC	·	–	–	–	–	–
O=C(NCC[C@@H]1CC[C@@H](NC(=O)C2CC2)[C@H](CO)O1)Nc1ccc(Cl)cc1	–	–	·	–	–	–
Cc1cccc(C(=O)NNC(=O)c2ccco2)c1	·	–	–	–	43	–
Cc1ccccc1-c1cnc2c(c1)C(=O)N([C@@H](C)CO)C[C@@H](C)[C@@H](CN(C)C(=O)c1ccc(F)cc1)O2	–	–	·	–	–	–
C[C@@H]1CCCCO[C@@H](CN(C)Cc2ccccc2)[C@H](C)CN([C@H](C)CO)C(=O)c2cc(NC(=O)NC3CCCCC3)ccc2O1	–	·	–	–	–	–
Cc1cc(C)n(-c2ccc(C(=O)NCCCN3CCOCC3)cc2)n1	–	–	–	–	44	–
COc1cccc(-c2nc(CS(=O)(=O)CC(=O)NCCCN3CCN(C)CC3)c(C)o2)c1	–	–	–	–	–	–
COc1cc2oc3ccc(C#Cc4ccc(N)cc4)cc3c(=O)c2cc1OC	·	–	–	–	–	–
C[C@@H]1CN([C@H](C)CO)C(=O)c2cc(NC(=O)Cc3ccccc3)ccc2O[C@@H](C)CCCCO[C@@H]1CN(C)C(=O)Nc1cccc2ccccc12	–	·	63.5	–	–	–
COc1ccccc1C(=O)Nc1ccc2c(c1)C(=O)N(C)[C@@H]1CC[C@H](CC(=O)NCc3ccc(Cl)c(Cl)c3)O[C@@H]1CO2	–	–	–	·	–	–
CC(C)(C)c1ccc(C(=O)NCCCN2CCN(CCCNC(=O)c3ccc(C(C)(C)C)cc3)CC2)cc1	·	–	70	–	·	·
C[C@@H]1CCCCO[C@H](CN(C)CC2CCCCC2)[C@H](C)CN([C@@H](C)CO)C(=O)c2cc(NC(=O)Nc3ccc(C(F)(F)F)cc3)ccc2O1	–	–	–	–	–	81.2
SMILES	PGC1a acetyl inh	FN deposit inh	PAX8 inh HTS	HIV Env fusion	FGF22 binding	EWS-Fli block
COc1ccc(/C=C/C(=O)NC(C)CCc2ccccc2)cc1 (stereo unspecified)	·	–	–	–	·	·
O=C(C[C@H]1CC[C@@H]2[C@H](COC[C@H](O)CN2CCc2ccccc2)O1)NCc1ccc(F)cc1	–	–	–	·	·	–
CCOC(=O)CN(C(=O)CSc1nnnn1C)c1ccccc1	–	–	–	70.7	·	–
COCC#Cc1ccc([C@@H]2[C@@H](C#N)N(C(=O)NC3CCCC3)[C@@H]2CO)cc1	–	–	–	–	–	–
C[C@@H](NC(=O)C[C@H]1C=C[C@H](NC(=O)Cc2ccccn2)[C@@H](CO)O1)c1ccccc1	–	–	·	·	–	·
CCN(CC)c1ccc(NC(=O)CCCCCN2C(=O)c3ccccc3C2=O)cc1	·	–	·	–	·	·
Cc1cccc(COCC(CC(C)C)N2CCN(C(=O)c3ccc(C(F)(F)F)cc3)CCC2=O)c1 (stereo unspecified)	–	–	–	82.9	–	–
C[C@H](CO)N1C[C@H](C)[C@@H](CN(C)S(=O)(=O)c2ccc(F)cc2)OCCCC[C@H](C)Oc2ccc(NC(=O)Nc3ccc(C(F)(F)F)cc3)cc2C1=O	–	–	–	57[16.7 µM]	·	–
C[C@@H]1CN([C@H](C)CO)C(=O)c2cccc(NC(=O)C3CCCCC3)c2O[C@@H]1CN(C)S(=O)(=O)c1ccc(F)cc1	–	·	·	·	–	–
Cc1ccc(NC(=S)N=Nc2c(O)[nH]c3ccccc23)cc1	·	–	–	–	–	–
O=C(C[C@@H]1C=C[C@@H](NC(=O)C2CCOCC2)[C@H](CO)O1)NCC1CCCCC1	–	–	·	–	–	–
O=C(Nc1cccc(-c2csc(Nc3ccc(Cl)cc3)n2)c1)c1cc([N+](=O)[O-])cc(C(F)(F)F)c1	–	–	78.7	–	–	–
C[C@@H]1CN([C@@H](C)CO)C(=O)c2cc(NC(=O)Nc3ccccc3)ccc2O[C@H]1CN(C)C(=O)Nc1ccc2c(c1)OCO2	–	·	·	–	·	–
O=C(NC1CCCCC1)c1n[nH]c2c1CCCCC2	·	–	–	69	–	79
O=C(Nc1ccc(N2CCN(C(=O)c3ccccc3)CC2)cc1)c1ccc([N+](=O)[O-])o1	–	–	100	–	–	66
CNC[C@@H]1OCCCC[C@H](C)Oc2ccc(NS(=O)(=O)c3ccc(Cl)cc3)cc2C(=O)N([C@H](C)CO)C[C@@H]1C	–	·	–	–	–	–
COc1ccc(C(=O)Nc2ccc3ccccc3n2)c(OC)c1OC	–	–	–	–	–	55
C[C@@H]1CN([C@@H](C)CO)C(=O)c2cc(C3=CCCC3)cnc2O[C@@H]1CN(C)C(=O)c1ccncc1	–	–	·	–	–	–
C[C@@H]1CN([C@@H](C)CO)C(=O)Cc2cc(NC(=O)NC3CCCCC3)ccc2O[C@H]1CN(C)CC1CCCCC1	–	·	67	–	–	–
O=C(OCC(=O)N1CCC(Cc2ccccc2)CC1)c1ccccc1O	–	–	–	–	43	–
Cc1nc(-c2cccc(NC(=O)Cc3ccccc3)c2)cs1	·	–	–	–	43	–
Cc1oc(-c2ccccc2F)nc1CN1CCC(C(=O)NCCC2=CCCCC2)CC1	·	–	·	90	·	·
